Source: PubChem BioAssay
The source made the active and inactive calls.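 The calls were made as follows, unless noted: active = inhibition at or above 50% relative to wild type and mutant plate controls; inactive = inhibition below 50%.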

What was measured:
[1] = inhibitors of TNFa-induced NFkB p65 translocation, primary screen, imaging, HUVEC, MLSMR starter and 10KST1 sets (AID 438;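 active = inhibition above 20% together with a positive visual image hit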;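 also: compound added about 3h40 before a 20 min TNFalpha stimulation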;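 as to inhibition: signal is the nuclear over cytoplasmic p65 intensity ratio per well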); details: HUVEC TNFa-induced p65 nuclear translocation; cell count: measured here: nuclei count (cytotoxicity indicator), at 2.08 µM; inhibition: at 2 µM, stronger effect = higher value, 0% TNFa-plus-vehicle, 100% no-TNFa wells
[2] = endothelial E-selectin expression blockers – imaging, HUVEC, immunofluorescence, MLSMR starter and 10KST1 sets, primary screen (AID 487;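 active = visually confirmed hit in the image check and inhibition above 20%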;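 as to inhibition: signal is fraction of cell area covered by stained E-selectin grains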;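 as to nuclei count: 100% = median nuclei count of all wells on the same plate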); details: HUVEC TNFalpha-induced E-selectin immunofluorescence imaging, at 2 µM; inhibition: stronger effect = higher value; nuclei count: measured here: cell number, toxicity
[3] = Primary imaging screen for DUSP6 inhibitors that restore phospho-Erk in transfected HeLa cells, chemical complementation (AID 609;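 active = compounds giving at least 50% inhibition in the cell-based MKP-3 phosphatase rescue imaging test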;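 as to inhibition: phospho-Erk level distribution per well compared with pooled transfected vehicle control wells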); details: HeLa MKP-3 transfected, phospho-Erk imaging KS statistic, at 10 µM, cells stimulated with TPA for 15 min
[4] = biological target: Dual specificity protein phosphatase 6 (Homo sapiens) (UniProt Q16828); test: as above; details: HeLa MKP-3 transfected, phospho-Erk imaging KS statistic; at 10 µM; stronger effect = higher value; cells stimulated with TPA for 15 min
Dual specificity protein phosphatase 6 (Homo sapiens), sequence (Q16828 whole entry, looked up): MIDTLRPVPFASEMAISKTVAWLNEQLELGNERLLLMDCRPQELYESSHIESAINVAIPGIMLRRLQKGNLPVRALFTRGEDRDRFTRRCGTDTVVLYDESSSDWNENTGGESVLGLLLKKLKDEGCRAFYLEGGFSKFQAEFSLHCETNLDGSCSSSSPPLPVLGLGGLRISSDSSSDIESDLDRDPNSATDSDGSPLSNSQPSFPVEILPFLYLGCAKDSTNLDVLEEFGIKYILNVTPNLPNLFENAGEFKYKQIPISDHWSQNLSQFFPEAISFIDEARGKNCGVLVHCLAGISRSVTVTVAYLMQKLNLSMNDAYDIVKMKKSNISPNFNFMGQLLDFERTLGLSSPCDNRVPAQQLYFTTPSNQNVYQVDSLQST

[5] = biological target: Voltage-gated potassium channel subunit beta-2 (Rattus norvegicus) (UniProt P62483); test: inhibitors of rat Kvbeta2 reductase activity – biochemical, NADPH fluorescence, primary screen (AID 622;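 active = fluorescence slope higher than the sample average by over 3 SD, cut at about -0.22 in these data, passing the limit was not always enough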;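 also: slope of raw intensity against log time taken from 70 to 1610 s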); details: recombinant KvBeta, 4-cyanobenzaldehyde reduction, at 10 µM, stronger effect = higher value
Voltage-gated potassium channel subunit beta-2 (Rattus norvegicus), sequence (P62483 whole entry, looked up): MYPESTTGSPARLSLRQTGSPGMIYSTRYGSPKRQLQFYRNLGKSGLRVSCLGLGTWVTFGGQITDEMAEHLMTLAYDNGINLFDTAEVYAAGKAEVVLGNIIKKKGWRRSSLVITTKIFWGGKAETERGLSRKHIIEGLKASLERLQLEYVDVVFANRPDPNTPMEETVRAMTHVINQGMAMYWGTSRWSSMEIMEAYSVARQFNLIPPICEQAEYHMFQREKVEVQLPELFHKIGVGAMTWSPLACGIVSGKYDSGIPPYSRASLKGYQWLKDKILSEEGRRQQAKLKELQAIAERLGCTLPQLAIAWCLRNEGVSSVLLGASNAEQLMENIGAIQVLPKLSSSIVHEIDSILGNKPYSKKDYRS

[6] = biological target: Voltage-gated potassium channel subunit beta-2 (Rattus norvegicus) (UniProt P62483); test: enhancers of rat Kvbeta2 NADPH turnover – biochemical, NADPH fluorescence, primary screen (AID 623;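 active = NADPH fluorescence slope more negative than the mean of all samples by about 3 SD, 99.7% confidence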;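 also: fluorescence intensity change per second fitted from 20 to 320 s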); details: Recombinant KvBeta, NADPH fluorescence decrease slope, 10 min; at 10 µM; stronger effect = lower value
[7] = biological target: Alpha-2C adrenergic receptor (Homo sapiens) (UniProt P18825); test: compounds altering alpha2C-coupled GIRK flux – cell-based, HEK293 alpha2C/GIRK1/2, thallium flux, primary screen (AID 624;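 active = fluorescence slope after compound addition differing from the mean of all screened samples at 99.7% confidence, in either direction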;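 also: slope of fluorescence ratio to pre-addition baseline per second over 15 to 24 s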); details: thallium flux BTC fluorescence, at 10 µM, actives lie on both sides
Alpha-2C adrenergic receptor (Homo sapiens), sequence (P18825 whole entry, looked up): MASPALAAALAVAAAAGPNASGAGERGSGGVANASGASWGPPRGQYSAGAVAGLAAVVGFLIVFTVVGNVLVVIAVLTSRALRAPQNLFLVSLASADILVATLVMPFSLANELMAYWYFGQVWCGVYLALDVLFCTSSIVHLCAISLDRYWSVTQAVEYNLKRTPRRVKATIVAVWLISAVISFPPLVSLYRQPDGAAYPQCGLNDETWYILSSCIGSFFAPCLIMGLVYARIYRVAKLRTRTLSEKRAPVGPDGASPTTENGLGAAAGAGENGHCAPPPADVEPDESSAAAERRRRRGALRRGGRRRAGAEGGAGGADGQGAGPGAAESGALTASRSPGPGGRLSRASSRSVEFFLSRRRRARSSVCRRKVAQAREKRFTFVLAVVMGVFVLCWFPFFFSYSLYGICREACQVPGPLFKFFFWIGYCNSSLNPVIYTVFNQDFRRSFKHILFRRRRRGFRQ

[8] = inhibitors of larval lipid processing in zebrafish, primary screen, whole organism, PED6 fluorescence, gall bladder and intestine (AID 686;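 active = a full or partial loss of lipid-probe fluorescence in the fish gall bladder, intestine or both, judged by eye; inactive = no fluorescence loss, or compound toxic to the fish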;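 also: larvae 5 to 7 days old with five fish per well; signal comes from phospholipase A2 cleavage of quenched PED6 carried via bile; overnight exposure to compound and PED6 before scoring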); details: Zebrafish larvae PED6 lipid processing, fluorescence scoring; screened at 20 µM (by protocol)
Procedure, shortened: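 system = live zebrafish larvae aged 5-7 days, whole organism | probe or stimulus = ingested quenched lipid PED6 at 100 nM | doses = 20 µM single dose | timing = overnight exposure | detection = fluorescence microscopy with visual scoring of gall bladder and intestine | read-out = visual per-well fluorescence inhibition score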

[9] = loss of swimming-algae plug formation – whole organism, Chlamydomonas reinhardtii, WT vs cilia-less mutant, absorbance, 96-well, primary screen (AID 463189); details: Chlamydomonas reinhardtii gravitaxis, OD600 absorbance, 2 days; at 10 µM; stronger effect = higher value;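 also: 0% = wild type cc124 cells in DMSO and 100% = ciliumless bld1 mutant cells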
[10] = measured here: cell density z-score
[11] = measured here: nuclear c-Myc green intensity z-score
[12] = measured here: nuclear pErk red intensity z-score, stronger effect = higher value

| SMILES | cell count [1] | inhibition [1] | inhibition [2] | nuclei count [2] [%] | z-score [3, 10] | z-score [3, 11] | z-score [3, 12] | inhibition [4] | fluorescence slope [5] | NADPH fluorescence slope [6] | slope [7] | outcome [8] | inhibition [9] |
| --- | --- | --- | --- | --- | --- | --- | --- | --- | --- | --- | --- | --- | --- |
| COc1cccc(-c2nc(NCc3ccco3)c3ccccc3n2)c1O | 550 | 3% (inactive) | -7.1% (inactive) | 113 | 0.234 | 1.11 | 1.04 | -10.5% (inactive) | -0.282 (inactive) | -1.4e-05 (inactive) | 0.00506 (inactive) | inactive | 14.5% (inactive) |
| N#Cc1c(-c2ccco2)cc(C2CC2)nc1N | 528 | -3.5% (inactive) | -51.8% (inactive) | 107 | -1.1 | -0.229 | -0.103 | -1.12% (inactive) | -0.43 (inactive) | -0.00027 (inactive) | 0.00359 (inactive) | inactive | -5.69% (inactive) |
| CN1CCN(c2nc(C(N)=O)cc(-c3ccccc3)n2)CC1 | 400 | -6.4% (inactive) | 14% (inactive) | 98.8 | 1.22 | -2.25 | 0.112 | 7.83% (inactive) | -0.498 (inactive) | -3.9e-05 (inactive) | 0.00569 (inactive) | inactive | 18.8% (inactive) |
| CCCc1cc(C(=O)Cc2ccc(F)cc2)c(O)cc1O | 563 | -8.9% (inactive) | -180% (inactive) | 128 | 0.0278 | -0.762 | -1.21 | 19.8% (inactive) | -0.507 (inactive) | -3.4e-06 (inactive) | 0.00499 (inactive) | inactive | 74.4% (active) |
| CCOC(=O)COc1ccc(Oc2nc(C)cc(OC)n2)nn1 | 443 | -4.6% (inactive) | -136% (inactive) | 152 | 0.693 | -0.0792 | 0.257 | 0.671% (inactive) | -0.417 (inactive) | -8.4e-05 (inactive) | 0.00639 (inactive) | inactive | 9.9% (inactive) |
| CC1(C)Cc2c(C#N)c(N3CCOCC3)nc(-c3ccccc3)c2CO1 | 600 | -14.3% (inactive) | -25.8% (inactive) | 109 | -0.0371 | -0.989 | 0.333 | 3.66% (inactive) | -0.424 (inactive) | -7.6e-05 (inactive) | 0.0042 (inactive) | inactive | -17.1% (inactive) |
| COC(=O)CSC1=C(C#N)C(=O)NC2(CCCCC2)S1 | 573 | -10.7% (inactive) | -35.3% (inactive) | 154 | -0.563 | 0.765 | 0.767 | -11.5% (inactive) | -0.493 (inactive) | -4.7e-05 (inactive) | 0.00592 (inactive) | inactive | -6.72% (inactive) |
| CN(C)c1nc2sc3c(c2c(=O)n1C)CC(C)(C)OC3 | 651 | -12.1% (inactive) | -452% (inactive) | 185 | -0.36 | 0.198 | 1 | -0.159% (inactive) | -0.514 (inactive) | -4.6e-05 (inactive) | 0.00471 (inactive) | inactive | 157% (active) |
| CCOc1cccc(-c2nnc3sc(-c4ccco4)nn23)c1 | 668 | -1.9% (inactive) | -152% (inactive) | 182 | 0.882 | 2.36 | -0.0575 | -13.3% (inactive) | -0.428 (inactive) | -0.000142 (inactive) | 0.00609 (inactive) | inactive | 18.3% (inactive) |
| COC(=O)c1ccc(Oc2nc3ccccc3n3c(C)nnc23)cc1 | 328 | -6.8% (inactive) | -57.8% (inactive) | 74 | 0.524 | 1.04 | -0.937 | 24.7% (inactive) | -0.434 (inactive) | -1.9e-05 (inactive) | 0.00622 (inactive) | inactive | 27% (inactive) |
| CC(C)Oc1ccc(Cc2c(O)nc(NCCCN(C)C)[nH]c2=O)cc1 | 383 | -15.2% (inactive) | -285% (inactive) | 152 | -0.061 | -1.61 | -0.785 | -2.07% (inactive) | -0.396 (inactive) | -1e-05 (inactive) | 0.00657 (inactive) | inactive | 26.1% (inactive) |
| O=c1/c(=C\c2cccn2-c2ccccc2)sc2nc3ccccc3n12 | 640 | -5.8% (inactive) | -42.1% (inactive) | 99.1 | -0.282 | 0.665 | 0.128 | 3.56% (inactive) | -0.181 (inactive) | 8.6e-06 (inactive) | 0.00666 (inactive) | inactive | 9.26% (inactive) |
| COC(=O)c1ccc(Cn2nnc3c(sc4nc(N5CCOCC5)c5c(c43)CCCC5)c2=O)o1 | 558 | -14.8% (inactive) | -101% (inactive) | 153 | 0.962 | -1.77 | -0.316 | 24.4% (inactive) | -0.275 (inactive) | 2.3e-06 (inactive) | 0.00716 (inactive) | active; weak signal in gallbladder and intestine | -3.46% (inactive) |
| O=C1OC2CCC1(c1ccccc1)C2 (stereo unspecified) | 573 | -7% (inactive) | 40.2% (inactive) | 137 | -1.09 | 0.357 | 0.719 | -5.89% (inactive) | -0.524 (inactive) | -7.2e-05 (inactive) | 0.00472 (inactive) | inactive | -4.76% (inactive) |
| N#Cc1c(-c2ccccc2Cl)cc(C2CC2)nc1N | 577 | -16.2% (inactive) | -31.3% (inactive) | 172 | 0.235 | -0.47 | 0.466 | -2.47% (inactive) | -0.415 (inactive) | -2.4e-05 (inactive) | 0.00637 (inactive) | inactive | -9.3% (inactive) |
| COc1cc(/C=N/O)ccc1OCc1ccc(C(=O)O)cc1 | 587 | -21.9% (inactive) | -51.1% (inactive) | 154 | -1.09 | 0.882 | 0.52 | -0.608% (inactive) | -0.357 (inactive) | -5.9e-05 (inactive) | 0.00492 (inactive) | inactive | -7.38% (inactive) |
| CCOC(=O)C1=C(c2ccccc2)NC(SCC(=O)Nc2ccccc2C)=C(C#N)C1c1ccco1 (stereo unspecified) | 433 | -4.2% (inactive) | -136% (inactive) | 166 | -0.18 | -0.317 | -0.0556 | -0.159% (inactive) | -0.408 (inactive) | -6.1e-05 (inactive) | 0.0072 (inactive) | inactive | 0.63% (inactive) |
| CSC(=Nc1ccccc1)C1=C(O)COC1=O | 315 | -17.4% (inactive) | -75.7% (inactive) | 139 | 1.64 | -0.593 | -1.01 | 5.26% (inactive) | -0.419 (inactive) | -8.2e-05 (inactive) | 0.00729 (inactive) | inactive | -2.91% (inactive) |
| COCCOC(=O)C1=C(C)OC(N)=C(C#N)C1c1ccco1 (stereo unspecified) | 364 | -7.8% (inactive) | -269% (inactive) | 165 | -0.623 | -0.763 | 1.29 | -13.5% (inactive) | -0.406 (inactive) | -4.7e-05 (inactive) | 0.00481 (inactive) | inactive | 20.2% (inactive) |
| O=c1[nH]c(CN2CCCCC2)nc2c1C1(CCCCC1)Cc1ccccc1-2 | 374 | -4.7% (inactive) | -4.9% (inactive) | 104 | 0.315 | 0.221 | -1.87 | -4.7% (inactive) | -0.395 (inactive) | 2.4e-05 (inactive) | 0.0066 (inactive) | inactive | -10.4% (inactive) |
| CN(C)CCCN1C(=O)C(O)=C(C(=O)c2cc3ccccc3o2)C1c1ccccc1 (stereo unspecified) | 454 | 2.5% (inactive) | -61.8% (inactive) | 132 | -0.256 | 0.437 | -0.536 | 6.04% (inactive) | -0.418 (inactive) | -5.3e-05 (inactive) | 0.00564 (inactive) | inactive | -3.04% (inactive) |
| CCOC(=O)c1nc2nc(C)c(Cl)c(=O)n2[nH]1 | 529 | 3.9% (inactive) | -83.9% (inactive) | 153 | 0.438 | -0.565 | -0.252 | 14% (inactive) | -0.497 (inactive) | -4.1e-05 (inactive) | 0.00501 (inactive) | inactive | 0.754% (inactive) |
| Oc1c(C=Nc2cccnc2)sc2ccccc12 | 623 | -14.4% (inactive) | -17% (inactive) | 170 | 0.476 | 0.705 | 1.13 | -20.4% (inactive) | -0.405 (inactive) | -6e-05 (inactive) | 0.0055 (inactive) | inactive | -14.9% (inactive) |
| c1coc(-c2nnc3sc(Cc4cccs4)nn23)c1 | 593 | -3.5% (inactive) | 60.4% (inactive) | 98.5 | 0.488 | -1.26 | -0.189 | -13.3% (inactive) | -0.5 (inactive) | -4.8e-06 (inactive) | 0.00451 (inactive) | inactive | 5.83% (inactive) |
| Nc1ccc(Cl)cc1/C(=N/O)c1ccccc1 | 337 | -13.8% (inactive) | -23% (inactive) | 65.2 | 0.198 | 0.536 | -0.0149 | 1.75% (inactive) | -0.451 (inactive) | 9e-06 (inactive) | 0.00461 (inactive) | inactive | 16.2% (inactive) |
| CC(C)OC(=O)c1sc2nc3c(cc2c1N)C(=O)CCC3 | 334 | -8% (inactive) | -109% (inactive) | 159 | 1.59 | -1.25 | -0.674 | 9.42% (inactive) | -0.403 (inactive) | -9.2e-05 (inactive) | 0.0073 (inactive) | inactive | -4.23% (inactive) |
| CCn1c(-c2ccco2)n[nH]c1=S | 428 | -12.3% (inactive) | -47.8% (inactive) | 92.3 | 0.73 | 0.522 | -1.57 | 22.3% (inactive) | -0.542 (inactive) | -2.6e-05 (inactive) | 0.00489 (inactive) | inactive | 19.9% (inactive) |
